Measured values as given in article PMC6911266 (Nature, 2019).
Residue numbers refer to the chain shown, from its start. Where “and” joins values, the source holds several entries; their conditions need not be identical. Equal values may be shown once. Read-outs that look alike come from different tables or passages of the source.

What was measured:
PfCRT 7G8 [1] = biological target: T1, PfCRT 7G8 (Plasmodium falciparum, UniProt W7FI62); test: Scintillation proximity assay; format: binding; details: for competition of [3H]-Arg binding (in words): 125 nM [3H]-Arg, 1 μM CQ or PPQ, 0.1 μM amodiaquine, 1 mM Arg, Lys or Leu; for EC50: half-maximal binding constant (EC50), isotopic dilution, SPA, nanodiscs, pH 7.5, isotopic dilution of [3H]-CQ or [3H]-PPQ
T1 sequence (W7FI62 1-424): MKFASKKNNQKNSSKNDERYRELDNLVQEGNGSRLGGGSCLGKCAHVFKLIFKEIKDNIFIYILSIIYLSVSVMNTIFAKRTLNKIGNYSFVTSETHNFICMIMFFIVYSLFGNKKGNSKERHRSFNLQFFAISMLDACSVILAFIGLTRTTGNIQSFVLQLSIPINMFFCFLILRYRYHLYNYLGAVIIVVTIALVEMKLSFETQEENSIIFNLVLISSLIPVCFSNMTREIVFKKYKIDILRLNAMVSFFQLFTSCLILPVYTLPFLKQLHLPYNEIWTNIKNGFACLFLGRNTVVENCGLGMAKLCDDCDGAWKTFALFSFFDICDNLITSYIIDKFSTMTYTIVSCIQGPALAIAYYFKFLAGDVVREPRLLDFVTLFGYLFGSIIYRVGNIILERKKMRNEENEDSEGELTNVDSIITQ

PfCRT 7G8 [2] = biological target: T1, PfCRT 7G8; test: Equilibrium dialysis binding, PfCRT variant in nanodiscs; details: for Bmax, binding at pH 5.5 / Bmax, binding at pH 7.5: equilibrium dialysis
PfCRT 7G8+F145I = biological target: T2, PfCRT 7G8+F145I (Plasmodium falciparum, UniProt W7FI62, F145I); test: as above; details: for Bmax, binding at pH 5.5 / Bmax, binding at pH 7.5: equilibrium dialysis
T2 sequence (W7FI62 1-424 F145I): T1 sequence (W7FI62 1-424) with F145I

PfCRT 7G8+C350R = biological target: T3, PfCRT 7G8+C350R (Plasmodium falciparum, UniProt W7FI62, C350R); test: as above; details: for Bmax, binding at pH 5.5 / Bmax, binding at pH 7.5: equilibrium dialysis
T3 sequence (W7FI62 1-424 C350R): T1 sequence (W7FI62 1-424) with C350R

PfCRT Dd2 [3] = biological target: T4, PfCRT Dd2 (Plasmodium falciparum, UniProt Q9N623, A220S/I356T/K76T/M74I/N326S/N75E/Q271E/R371I); test: as above; details: for Bmax, binding at pH 5.5 / Bmax, binding at pH 7.5: equilibrium dialysis
T4 sequence (Q9N623 1-424 M74I/N75E/K76T/A220S/Q271E/N326S/I356T/R371I): T1 sequence (W7FI62 1-424) with S72C, M74I, N75E, Q271E, D326S, L356T, R371I

PfCRT 7G8 [4] = biological target: T1, PfCRT 7G8; format: biochemical; details: for transport activity (in words): proteoliposomes
PfCRT Dd2 [5] = biological target: T4, PfCRT Dd2; test: Transport; format: biochemical; details: for transport activity (in words): proteoliposomes
[6] = Uptake in control liposomes; format: biochemical; details: 100 nM [3H]-drug, liposomes without PfCRT
In short: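 Control liposomes lack PfCRT and are loaded with 100 mM KPi, pH 7.5, and 2 mM β-mercaptoethanol. They are diluted into 100 mM Tris/Mes, pH 5.5, with 100 nM [3H]-CQ (5.45 Ci/mmol) or [3H]-PPQ (15 Ci/mmol) for 1 min. Non-specific filter binding, measured as mock uptake without liposomes, is subtracted. Data come from 2 independent experiments, each with 4 technical replicates.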

[7] = test system: P. falciparum 7G8^7G8 parasite line; test: Parasite drug susceptibility assay; format: cell-based, Plasmodium falciparum; details: Plasmodium falciparum, 7G8, 72 h
In short: (§1)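 Asynchronous asexual blood-stage parasites were seeded at 0.3% parasitemia and 1% hematocrit into 2-fold, 10-point test compound dilutions. Incubation was 72 h at 37°C under 5% O2/5% CO2/90% N2. Final parasitemia was read by flow cytometry. IC50 came from nonlinear regression, 4 independent assays in duplicate, with two-tailed Mann-Whitney U tests.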

[8] = test system: P. falciparum 7G8^7G8+F145I parasite line; test: Parasite drug susceptibility assay; format: cell-based, Plasmodium falciparum; details: for IC50: Plasmodium falciparum, 7G8, 72 h
In short: as §1

[9] = binding at pH 5.5, equilibrium dialysis, pH 5.5
[10] = binding at pH 7.5, equilibrium dialysis, pH 7.5
[11] = 100 nM [3H]-drug, 1 min, inwardly-directed pH gradient
[12] = initial rates over 3 s, Michaelis-Menten fit

| SMILES | competition of [3H]-Arg binding (in words) (PfCRT 7G8 [1]) | EC50 (PfCRT 7G8 [1]) | Kd (PfCRT 7G8 [2]; [9]) | Kd (PfCRT 7G8 [2]; [10]) | Bmax, binding at pH 5.5 (PfCRT 7G8 [2]; pH 5.5) | Bmax, binding at pH 7.5 (PfCRT 7G8 [2]; pH 7.5) | Kd (PfCRT 7G8+F145I; [9]) | Kd (PfCRT 7G8+F145I; [10]) | Bmax, binding at pH 5.5 (PfCRT 7G8+F145I; pH 5.5) | Bmax, binding at pH 7.5 (PfCRT 7G8+F145I; pH 7.5) | Kd (PfCRT 7G8+C350R; [9]) | Kd (PfCRT 7G8+C350R; [10]) | Bmax, binding at pH 5.5 (PfCRT 7G8+C350R; pH 5.5) | Bmax, binding at pH 7.5 (PfCRT 7G8+C350R; pH 7.5) | Kd (PfCRT Dd2 [3]; [9]) | Kd (PfCRT Dd2 [3]; [10]) | Bmax, binding at pH 5.5 (PfCRT Dd2 [3]; pH 5.5) | Bmax, binding at pH 7.5 (PfCRT Dd2 [3]; pH 7.5) | transport activity (in words) (PfCRT 7G8 [4]) | transport activity (in words) (PfCRT Dd2 [5]) | further results |
| --- | --- | --- | --- | --- | --- | --- | --- | --- | --- | --- | --- | --- | --- | --- | --- | --- | --- | --- | --- | --- | --- |
| CCN(CC)CCCC(C)Nc1ccnc2cc(Cl)ccc12 (centres unmarked) [CQ, chloroquine] | effectively competed | ~300 nM and 297 nM | 210 ± 60 nM | 280 ± 60 nM | 0.40 ± 0.03 mol CQ/mol PfCRT | 0.38 ± 0.02 mol CQ/mol PfCRT | 240 ± 60 nM | 290 ± 50 nM | 0.39 ± 0.03 mol CQ/mol PfCRT | 0.43 ± 0.02 mol CQ/mol PfCRT | 130 ± 30 nM | 300 ± 60 nM | 0.37 ± 0.02 mol CQ/mol PfCRT | 0.42 ± 0.03 mol CQ/mol PfCRT | 200 ± 40 nM | 310 ± 40 nM | 0.42 ± 0.04 mol CQ/mol PfCRT | 0.38 ± 0.01 mol CQ/mol PfCRT | robust transport activity | robust transport activity | 1-min uptake, transport in proteoliposomes (PfCRT 7G8 [4]; [11]): 3.14 ± 0.50 nmol/mg; catalytic turnover number (kcat) (PfCRT 7G8 [4]; from Vmax, assuming full activity of reconstituted PfCRT 7G8): ~ 0.2 s^−1; Vmax, transport in proteoliposomes (PfCRT 7G8 [4]; [12]): 92.2 ± 4.9 nmol/mg/min; time course of uptake (in words) (PfCRT 7G8 [4]; pH gradient 5.5–7.5 and membrane potential (valinomycin)): maximal within one minute; 1-min uptake, transport in proteoliposomes (PfCRT Dd2 [5]; [11]): 3.33 ± 0.22 nmol/mg; Vmax, transport in proteoliposomes (PfCRT Dd2 [5]; [12]): 91.37 ± 2.79 nmol/mg/min; 1-min uptake in control liposomes [6]: 0.12 ± 0.02 nmol/mg; IC50 [7]: 83 ± 7.5 nM; IC50 [8]: 7.3 ± 0.4 nM |
| Clc1ccc2c(N3CCN(CCCN4CCN(c5ccnc6cc(Cl)ccc56)CC4)CC3)ccnc2c1 [PPQ, piperaquine] | effectively competed | ~190 nM and 190 nM | 90 ± 20 nM | 220 ± 40 nM | 0.40 ± 0.01 mol CQ/mol PfCRT | 0.40 ± 0.02 mol CQ/mol PfCRT | 220 ± 30 nM | 260 ± 30 nM | 0.38 ± 0.01 mol CQ/mol PfCRT | 0.42 ± 0.01 mol CQ/mol PfCRT | 210 ± 30 nM | 250 ± 40 nM | 0.39 ± 0.02 mol CQ/mol PfCRT | 0.41 ± 0.02 mol CQ/mol PfCRT | 80 ± 10 nM | 220 ± 30 nM | 0.39 ± 0.01 mol CQ/mol PfCRT | 0.39 ± 0.02 mol CQ/mol PfCRT | Minimal | Minimal | fold increase in Kd compared with 7G8 parental isoform (PfCRT 7G8+F145I; pH 5.5): ~ 2 fold; fold increase in Kd compared with 7G8 parental isoform (PfCRT 7G8+C350R; pH 5.5): ~ 2 fold; transport activity (in words) (PfCRT 7G8 [4]; listed as [^3H]-PPQ): no detectable; 1-min uptake in control liposomes [6]: 0.09 ± 0.01 nmol/mg; IC50 [7]: 21.4 ± 1 nM; fold increase in IC90 compared to the isogenic 7G8 control line ([8]; 72 h growth inhibition): 188 fold; IC50 [8]: 28.7 ± 1 nM |
